Published values pooled from the literature.
Protocols differ between the studies behind these lines. In brackets after ≈: the same amount, converted by molar mass.

Compound	organism	assay	test system	conditions	quantity	result
COc1cc2ncn(-c3cc(O[C@H](C)c4ccccc4Cl)c(C(N)=O)s3)c2cc1OC	Plasmodium berghei	parasite growth, luciferase	human	liver stage	IC50	7000 nM
NC(=O)c1cccc(-n2c(/C=C/c3ccc(Cl)cc3)nc3ccncc3c2=O)c1	Enterococcus faecium	microbial growth, broth dilution	NCTC7171	–	MIC	> 128 µg/mL
O=C(Nc1ccccc1-c1ccc(F)c(F)c1)c1nccnc1C(F)(F)F	Monilinia fructicola	microbial growth	–	–	EC50	0.11 µg/mL
O=C(O)Cc1ccc(Oc2ccc(-c3noc(-c4ccc(O)cc4)n3)cc2)cc1	Enterococcus faecium	microbial growth, broth dilution	–	24 h	MIC	> 32 µg/mL
CCN(Cc1cnc2nc(N)nc(N)c2n1)c1ccc(C(=O)N2CCC(C(=O)OC)CC2)cc1	Trypanosoma brucei	parasite growth, resazurin	–	10 µM, 72 h	inhibition	31%
COc1cc(C=NNc2ncnc3c2cnn3-c2ccccc2)ccc1O	Trypanosoma brucei	parasite growth	–	–	EC50	1580 nM
CC(=O)Oc1cccc(-n2c(/C=C/c3ccc([N+](=O)[O-])cc3)nc3ccccc3c2=O)c1	Enterococcus faecium	microbial growth, broth dilution	NCTC7171	–	MIC	64 µg/mL (≈ 150 µM)
C[C@@H]1[C@H](O)[C@@H](C)/C=C/C=C/C=C/C=C/C=C/C=C/C=C/[C@H](O[C@@H]2O[C@H](C)[C@@H](O)[C@H](N)[C@@H]2O)C[C@@H]2O[C@](O)(C[C@@H](O)C[C@@H](O)[C@H](O)CC[C@@H](O)C[C@@H](O)CC(=O)O[C@H]1C)C[C@H](O)[C@H]2C(=O)O	Candida albicans	microbial growth, broth dilution	ATCC90028	–	IC50	0.26 µg/mL
CN(c1ccc(NC(=O)Nc2c(Cl)cccc2Cl)cc1)c1ccnc(Nc2cccc(CS(C)(=O)=O)c2)n1	Trypanosoma brucei	parasite growth	–	–	EC50	7940 nM
C/C(=C\c1ccc(O)cc1)C(=O)Nc1ccc(C(=O)N[C@@H](CC(N)=O)C(=O)Nc2ccc(C(=O)Nc3ccc(C(=O)Nc4ccc(C(=O)O)cc4)c(O)c3OC(C)C)cc2)cc1	Citrobacter freundii	microbial growth	DSM30039	–	MIC	0.125 µg/mL (≈ 0.148 µM)
N#Cc1ccc(/C=C/c2nc3ccncc3c(=O)n2-c2cccc(C(=O)O)c2)cc1	Enterococcus faecium	microbial growth, broth dilution	NCTC7171	–	MIC	> 128 µg/mL
C[N+](C)(C)CCc1ccc(Oc2ccc(-c3noc(-c4ccc(O)cc4)n3)cc2)cc1.[I-]	Enterococcus faecium	microbial growth, broth dilution	–	24 h	MIC	8 µg/mL
CNC(=O)c1cc(Oc2ccc(NC(=O)Nc3ccc(Cl)c(C(F)(F)F)c3)cc2)ccn1	Plasmodium berghei	parasite growth, luciferase	human	liver stage	IC50	1400 nM
N#Cc1ccc(/C=C/c2nc3ccccc3c(=O)n2-c2cccc(C(=O)NCCC(=O)O)c2)cc1	Enterococcus faecium	microbial growth, broth dilution	NCTC7171	–	MIC	> 128 µg/mL
CC(C)Oc1c(NC(=O)c2ccc(NC(=O)[C@H](CC(N)=O)NC(=O)c3ccc(NC(=O)c4ccc(C#N)s4)cc3)cc2)ccc(C(=O)Nc2ccc(C(=O)O)cc2)c1O	Citrobacter freundii	microbial growth	DSM30039	–	MIC	≤ 0.03 µg/mL
O=C(O)CCc1cccc(Oc2ccc(-c3noc(-c4ccc(O)cc4)n3)cc2)c1	Enterococcus faecium	microbial growth, broth dilution	–	24 h	MIC	> 32 µg/mL
O=C(O)c1cn(C2CC2)c2cc(N3CCNCC3)c(F)cc2c1=O	Mycobacterium intracellulare	microbial killing	ATCC23068	–	MBC	3 µM (≈ 0.994 µg/mL)
Cl.NCCc1ccc(Oc2ccc(-c3noc(-c4ccc(O)cc4)n3)cc2)cc1	Enterococcus faecium	microbial growth, broth dilution	–	24 h	MIC	4 µg/mL
COC(=O)Nc1cccc(-n2c(/C=C/c3ccc(C#N)cc3)nc3ccccc3c2=O)c1	Enterococcus faecium	microbial growth, broth dilution	NCTC7171	–	MIC	> 128 µg/mL
CC(C)Oc1c(NC(=O)c2ccc(NC(=O)[C@H](CC(N)=O)NC(=O)c3ccc(NC(=O)c4ccc(C#N)cc4)cc3)cc2)ccc(C(=O)Nc2ccc(C(=O)O)cc2)c1O	Citrobacter freundii	microbial growth	DSM30039	–	MIC	≤ 0.03 µg/mL
C[C@@H]1[C@H](O)[C@@H](C)/C=C/C=C/C=C/C=C/C=C/C=C/C=C/[C@H](O[C@@H]2O[C@H](C)[C@@H](O)[C@H](N)[C@@H]2O)C[C@@H]2O[C@](O)(C[C@@H](O)C[C@@H](O)[C@H](O)CC[C@@H](O)C[C@@H](O)CC(=O)O[C@H]1C)C[C@H](O)[C@H]2C(=O)O	Candida albicans	microbial killing	ATCC90028	–	MFC	2.5 µg/mL (≈ 2.71 µM)

Compound	organism	assay	test system	conditions	quantity	result
CC1=C(C(=O)Nc2ccc3[nH]ncc3c2)C(c2ccc(Cl)c(Cl)c2)CC(=O)N1 (centres unmarked)	Trypanosoma brucei	parasite growth	–	–	EC50	25100 nM
CCCCCCCCCCCCCC(O)CC(O)CO (centres unmarked)	Mycobacterium intracellulare	microbial growth, resazurin	ATCC23068	–	IC50	> 200 µg/mL
CN1CCC(n2cnc(-c3ccc(F)cc3)c2-c2ccnc(Nc3ccccc3)n2)CC1	Trypanosoma brucei	parasite growth	–	–	EC50	501 nM
CC(=O)Nc1ccc(-c2nc(-c3ccc(Oc4ccccc4)cc3)no2)cc1	Enterococcus faecium	microbial growth, broth dilution	–	24 h	MIC	> 32 µg/mL
C#CCCCCCCCCCCCC(O)CC(O)CO (centres unmarked)	Mycobacterium intracellulare	microbial growth, resazurin	ATCC23068	–	IC50	> 200 µg/mL
O=C(O)c1cn(C2CC2)c2cc(N3CCNCC3)c(F)cc2c1=O	Mycobacterium intracellulare	microbial growth	ATCC23068	–	IC50	0.3 µg/mL
N#Cc1ccc(/C=C/c2nc3ccncc3c(=O)n2-c2cccc(O)c2)cc1	Enterococcus faecium	microbial growth, broth dilution	NCTC7171	–	MIC	128 µg/mL (≈ 349 µM)
CC(CN)c1ccc(Oc2ccc(-c3noc(-c4ccc(O)cc4)n3)cc2)cc1.Cl (racemic)	Enterococcus faecium	microbial growth, broth dilution	–	24 h	MIC	4 µg/mL
COC(=O)CCNC(=O)c1cccc(-n2c(/C=C/c3ccc(C#N)cc3)nc3ccccc3c2=O)c1	Enterococcus faecium	microbial growth, broth dilution	NCTC7171	–	MIC	> 128 µg/mL
CC1=C(C(=O)Nc2cc3cn[nH]c3cc2F)C(c2ccc(C(F)(F)F)cc2)CC(=O)N1 (centres unmarked)	Plasmodium berghei	parasite growth, luciferase	human	liver stage	IC50	4700 nM
COc1cc(/C=N/Nc2ncnc3c2cnn3C(C)C)ccc1O	Trypanosoma brucei	parasite growth	–	–	EC50	1000 nM
COc1ncccc1CNc1cccc(-n2c(/C=C/c3ccc(C#N)cc3)nc3ccccc3c2=O)c1	Enterococcus faecium	microbial growth, broth dilution	NCTC7171	–	MIC	> 128 µg/mL
O=C(O)c1ccc(-c2c[nH]c3ncc(-c4ccccc4)cc23)cc1C1CCCC1	Plasmodium berghei	parasite growth, luciferase	human	liver stage	IC50	1200 nM
CC1=C(C(=O)Nc2ccc3[nH]ncc3c2)C(c2ccc3ccccc3c2)CC(=O)N1 (centres unmarked)	Trypanosoma brucei	parasite growth	–	–	EC50	3980 nM
C=CCCCCCCCCCCCC(O)CC(O)CO (centres unmarked)	Candida albicans	microbial growth, broth dilution	ATCC90028	–	IC50	> 200 µg/mL
NS(=O)(=O)c1ccc(N/N=C2\C(=O)Nc3ccc4ncccc4c32)cc1	Trypanosoma brucei	parasite growth	–	–	EC50	79.4 nM
Cl.NCCCc1ccc(Oc2ccc(-c3noc(-c4ccc(O)cc4)n3)cc2)cc1	Enterococcus faecium	microbial growth, broth dilution	–	24 h	MIC	2 µg/mL
O=C(O)c1cn(C2CC2)c2cc(N3CCNCC3)c(F)cc2c1=O	Mycobacterium intracellulare	microbial growth, resazurin	ATCC23068	–	IC50	0.4 µg/mL
CCCCCCCCCC(=O)N[C@@H](Cc1c[nH]c2ccccc12)C(=O)N[C@H](CC(N)=O)C(=O)N[C@@H](CC(=O)O)C(=O)N[C@@H]1C(=O)NCC(=O)N[C@@H](CCCN)C(=O)N[C@@H](CC(=O)O)C(=O)N[C@H](C)C(=O)N[C@@H](CC(=O)O)C(=O)NCC(=O)N[C@H](CO)C(=O)N[C@@H]([C@H](C)CC(=O)O)C(=O)N[C@@H](CC(=O)c2ccccc2N)C(=O)O[C@@H]1C	Enterococcus faecium	microbial growth, broth dilution	–	24 h	MIC	2 µg/mL (≈ 1.23 µM)
CS(=O)(=O)CCNCc1ccc(-c2ccc3ncnc(Nc4ccc(OCc5cccc(C(F)(F)F)c5)cc4)c3c2)o1	Trypanosoma brucei	parasite growth	–	–	EC50	2000 nM
